Measured values published in ChEMBL document CHEMBL1127081, “Synthesis of 2,4-disubstituted thiazoles and selenazoles as potential antifilarial and antitumor agents. 2. 2-Arylamido and 2-alkylamido derivatives of 2-amino-4-(isothiocyanatomethyl)thiazole and 2-amino-4-(isothiocyanatomethyl)selenazole” (J Med Chem, 1993).
The source made the active and inactive calls. No cut-off for these calls is given here.

Assays:
L1210 [1] = assay: Screen growth rate of L1210 leukemic cells in the presence of compound at 100 uM expressed as percent of control; format: functional, Mus musculus
Summary of the method: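 L1210 cells grown in static suspension at 38 °C in Fischer's medium with continuous 100 μM compound for 3 days. Growth rate = ratio of control to treated population doubling time, expressed as % of control; if growth slowed, the final rate over the 3-day period was used.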

L1210 [2] = assay: Compound was tested in vitro for antiproliferative activity against L1210 leukemic cells; format: functional, cell-based; conditions: Mus musculus
Summary of the method: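 Mouse L1210 leukemia cells grown in static suspension culture at 38 °C in Fischer's medium. Cells were exposed continuously to a range of concentrations for 3 days. Growth rate = control doubling time / treated doubling time, as % of control; the final rate was used if growth slowed. IC50 = concentration reducing growth rate to 50% of control.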

Acanthocheilonema viteae = assay: Antifilarial activity against adult worm of A. viteae in jirds at 100 mg/kg x 5 days administered subcutaneously; No activity; format: functional, organism-based; design: dose 100 mg/kg
Brugia pahangi = assay: Compound tested for anti-filarial activity against adult worm of Brugia pahangi in jirds at 100 mg/kg x 5 days administered subcutaneously; No activity; format: functional, organism-based; design: dose 100 mg/kg
L1210 [3] = assay: Compound was tested in vitro for antiproliferative activity against L1210 leukemic cells; No significant inhibition; format: functional, cell-based, Mus musculus
[4] = target: GMP synthase [glutamine-hydrolyzing] (Mus musculus, UniProt Q3THK7); assay: In vitro inhibitory activity against partially purified GMP synthetase in L1210 cells
Chain of GMP synthase [glutamine-hydrolyzing] (Q3THK7 whole entry): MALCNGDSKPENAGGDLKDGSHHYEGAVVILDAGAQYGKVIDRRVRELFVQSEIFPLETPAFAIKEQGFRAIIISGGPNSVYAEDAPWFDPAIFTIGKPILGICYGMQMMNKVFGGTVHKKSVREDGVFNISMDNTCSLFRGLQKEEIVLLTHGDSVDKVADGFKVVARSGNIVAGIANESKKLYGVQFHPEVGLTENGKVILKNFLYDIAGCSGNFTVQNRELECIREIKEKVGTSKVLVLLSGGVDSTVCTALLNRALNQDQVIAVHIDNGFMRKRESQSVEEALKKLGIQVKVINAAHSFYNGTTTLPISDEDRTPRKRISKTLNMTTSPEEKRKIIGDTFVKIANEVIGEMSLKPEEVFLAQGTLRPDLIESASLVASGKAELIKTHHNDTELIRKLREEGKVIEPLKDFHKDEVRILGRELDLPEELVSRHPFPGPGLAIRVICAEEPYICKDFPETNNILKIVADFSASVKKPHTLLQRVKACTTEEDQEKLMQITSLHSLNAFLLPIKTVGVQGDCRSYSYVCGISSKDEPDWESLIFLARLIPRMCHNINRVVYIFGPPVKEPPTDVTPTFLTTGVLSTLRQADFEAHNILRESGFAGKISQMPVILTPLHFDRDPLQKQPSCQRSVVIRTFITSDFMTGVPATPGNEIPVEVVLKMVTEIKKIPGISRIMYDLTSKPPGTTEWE

| Structure (SMILES) | GR (L1210 [1]) [%] | IC50 (L1210 [2]) [µM] | Activity (Acanthocheilonema viteae) | Activity (Brugia pahangi) | IC50 (L1210 [3]) | IC50 [4] [µM] |
| --- | --- | --- | --- | --- | --- | --- |
| CC(=O)Nc1nc(CN=C=S)cs1 | 1 | 5.2 | inactive | inactive |  |  |
| CC(C)(C)C(=O)Nc1nc(CN=C=S)c[se]1 | 0 | 18 | inactive | inactive |  |  |
| O=C(Nc1nc(CN=C=S)cs1)c1ccc(Cl)cc1 | 0 | 0.22 | inactive | inactive |  |  |
| Nc1nc(CN=C=S)cs1 | 0 | 26 | inactive | inactive |  |  |
| Nc1nc(CN=C=S)c[se]1 | 0 | 21 | inactive | inactive |  |  |
| CC(=O)Nc1nc(CCl)cs1 | 75 | > 100 | inactive | inactive |  |  |
| CC(C)C(=O)Nc1nc(CN=C=S)c[se]1 | 0 | 28 | inactive | inactive |  |  |
| Cc1ccc(C(=O)Nc2nc(CN=C=S)cs2)cc1 | 25 | 0.48 | inactive | inactive |  |  |
| CC(=O)Nc1nc(CN=C=S)c[se]1 | 14 | 30 | inactive | inactive |  |  |
| COc1ccc(C(=O)Nc2nc(CN=C=S)cs2)cc1 | 0 | 0.44 | inactive | inactive |  |  |
| CC(C)(C)c1ccc(C(=O)Nc2nc(CN=C=S)cs2)cc1 | 72 | > 100 | inactive | inactive |  |  |
| O=C(Nc1nc(CCl)cs1)c1ccccc1 | 100 |  | inactive | inactive | Not Active |  |
| CC(=O)Nc1nc(CCl)c[se]1 | 65 | > 100 | inactive | inactive |  |  |
| O=C(Nc1nc(CN=C=S)cs1)c1ccc(C(F)(F)F)cc1 | 0 | 0.5 | inactive | inactive |  |  |
| O=C(Nc1nc(CN=C=S)cs1)c1ccc(Cl)c(Cl)c1 | 0 | 0.82 | inactive | inactive |  |  |
| O=C(Nc1nc(CCl)c[se]1)c1ccccc1 | 101 |  | inactive | inactive | Not Active |  |
| CC(C)C(=O)Nc1nc(CN=C=S)cs1 | 0 | 8.2 | inactive | inactive |  |  |
| CC(C)(C)C(=O)Nc1nc(CN=C=S)cs1 | 28 | 4.3 | inactive | inactive |  |  |
| O=C(Nc1nc(CN=C=S)cs1)c1ccccc1 | 0 | 0.2 | inactive | inactive |  | 0.35 |
| O=C(Nc1nc(CN=C=S)cs1)c1ccc(F)cc1 | 0 | 1.1 | inactive | inactive |  |  |
| CCC(=O)Nc1nc(CN=C=S)cs1 | 0 | 6.8 | inactive | inactive |  |  |
| O=C(Nc1nc(CN=C=S)c[se]1)c1ccccc1 | 13 | 0.9 | inactive | inactive |  |  |
| CCC(=O)Nc1nc(CN=C=S)c[se]1 | 0 | 3.5 | inactive | inactive |  |  |
| O=C(Nc1nc(CN=C=S)cs1)C(F)(F)F | 20 |  | inactive | inactive |  |  |
| COC(=O)Nc1nc(CN=C=S)cs1 |  |  | inactive | inactive |  |  |
